# This is a sample that favours compounds with a hit; in the whole collection about 1.9% have one here.
# UHRF1 binding: human UHRF1 methylated DNA binding inhibitors | UHRF1 binding to methylated oligo, TR-FRET | inhibition, % at 4.4 µM | 0.75% of 370,000 active | AID 687016; in the data active means inhibition above about 21%;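 further: UHRF1 SRA domain binding a hemimethylated CpG hairpin DNA probe; 0% = median of test compound wells and 100% = reference inhibitor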
# MBD2 inh: MBD2-methylated oligo binding inhibition. Q9UBB5. TR-FRET, MBD2 binding to methylated oligonucleotide. inhibition, % at 4.4 µM. 0.31% of 370,000 active. AID 686964; in the data active means inhibition above about 13%
# Rin1-Abl PPI inh: blocks binding of human Rin1 to Abl; TR-FRET Rin1/Abl binding, biochemical; inhibition, % at 7.35 µM; 0.4% of 360,000 active; AID 588664; in the data active means inhibition above about 5%, passing the limit was not always enough
# LEDGF integ inh: blocks HIV-1 LEDGF/p75-dependent DNA integration; TR-FRET IN-LEDGF/p75 DNA integration, Eu/Cy5; inhibition, % at 3.7 µM; 0.64% of 370,000 active; AID 743269;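 active means inhibition above the screen-wide mean plus 3 SD, cut at about 13% in these data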;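 further: signal is the Cy5 over europium emission ratio at 671 and 618 nm; 0% = plate median of compound wells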
# TDP2 inh: TDP2 (human) inhibition, absorbance primary screen | recombinant TDP2, T5PNP hydrolysis, p-nitrophenol absorbance 415 nm | inhibition, % at 12.8 µM | 0.34% of 370,000 active | AID 720702;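 active means inhibition above the mean of all tested compounds plus 3 SD, set per campaign, cut at about 25% in these data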;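 further: 0% = DMSO with enzyme and 100% = buffer with substrate but no TDP2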
#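 Test system: Human TDP2 enzyme | Reagent: 5 mM T5PNP | Compound dosing: 12.8 µM single point, 1% DMSO | Incubation: Enzyme reaction with compound for 2 h at 37 °C | Technique: p-Nitrophenol epi absorbance | Read-out: % inhibition relative to enzyme-containing and enzyme-free wells | Benchmarks: High control without enzyme, low control DMSO plus TDP2 | Replicates: Singlicate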
# * marks the source's active call; other numbers are inactive results; · = no result shown.
SMILES,UHRF1 binding,MBD2 inh,Rin1-Abl PPI inh,LEDGF integ inh,TDP2 inh
COc1ccc(CC(=O)N/N=C(\C)CC(=O)Nc2cccc(F)c2)cc1,-2,0,-1,-5,6
c1ccc(CN2CCCC3(CCCN(Cc4nc(CC5CC5)no4)C3)C2)cc1 (configuration not stated),4,2,3,0,-5
COC(=O)C1CCC(=S)N1C(=O)c1ccccc1 (configuration not stated),27*,-3,-2,-1,-22
O=C(O)c1ccccc1CC(CCc1ccccc1)C(=O)O (configuration not stated),21*,11,2,5,5
COc1ccc(N(CC(=O)NC2CC3CCC2C3)S(=O)(=O)c2ccc(C)cc2)cc1Cl (configuration not stated),22*,5,2,2,-10
COc1ccc(-c2nc3ccc(C)cn3c2Cc2ccsc2)cc1OC,22*,10,-2,-3,-12
Cc1ccccc1CNC(=O)CCn1nc(C)c2c(C)n(-c3ccccc3)nc2c1=O,22*,10,0,1,1
CCCCn1c(N)c(N(CCOC)C(=O)CSc2ccccc2C)c(=O)[nH]c1=O,-3,-5,3,9,9
COC(=O)[C@]1(CNC(=O)C(C)(C)C)CC(=O)N(Cc2ccc(Cl)cc2)[C@@H]1c1ccc(OC)cc1,45*,-1,·,5,-5
CC1=NN(c2ccc(C)cc2C)C(=O)C1C(c1cccc(O)c1)C1C(=O)N(c2ccc(C)cc2C)N=C1C (configuration not stated),8,-4,3,12,71*
CCC1CCCCN1CCCNC(=O)c1ccc2c(c1)c(C)c(C)n2C (configuration not stated),-2,0,1,1,4
CCCCOCCCNC(=O)C[C@H]1C[C@@]2(C(=O)OC)C(=C[C@H](C(C)C)O[C@@H]2C2CC2)N(Cc2ccco2)C1=O,-4,3,·,-1,1
CCC(=O)NC(c1cccs1)c1ccc2cccnc2c1O (configuration not stated),-6,-4,9.8*,-10,-8
NC(=O)C[n+]1ccc(/C=N/O)cc1,26*,6,-4,2,0
C[C@H]1[C@@H](OC(=O)Nc2cccc(Cl)c2)CC[C@@]23CCCN2C(=O)CCC[C@@H]13,-1,0,·,-1,-2
CCCN(C)C[C@H]1OCc2cnnn2CCCC(=O)N([C@H](C)CO)C[C@@H]1C,23*,13,1,3,-2
CCn1c(SCC(=O)N2CCCc3ccccc32)nnc1-c1cccs1,21*,8,3,3,2
O=C(OCc1ccc(F)cc1)c1ccc2c(c1)-c1ccccc1C2=O,1,-1,0,-3,1
O=C(/C(=C(\[O-])c1ccccc1)[n+]1ccc2ccccc2c1)c1ccc(Cl)cc1,25*,2,-1,0,-4
CCN(CC)C(=O)O[C@H]1CC[C@@]23CCCN2C(=O)CCC[C@H]3[C@H]1C,-3,1,·,1,-3
CC(C)Cn1c(N)c(C(=O)CSc2nnc(-c3ccco3)n2C)c(=O)n(C)c1=O,33*,-1,2,0,0
N#Cc1ccc(-c2nc3ccc(Br)cn3c2Cc2cccc(Cl)c2)cc1,-3,4,-32,-2,2
C=CCNC(=O)CN(C(=O)Cc1cccc(OC(F)(F)F)c1)c1cccc(Br)c1,-1,3,·,3,5
O=C1NN(c2ccc(Cl)c(Cl)c2)C(=O)/C1=C/c1ccc(-c2ccccc2C(=O)O)o1,7,4,-1,1,0
CC(c1nc2ccccc2[nH]1)N(C(=O)Cc1csc2ccccc12)c1cccnc1 (configuration not stated),1,-3,3,5,-6
CNC(=O)CSc1nnc(-c2ccccc2)n1C,31*,-3,-2,1,1
CC(C)C[C@@H](CNCC(=O)[C@H](CC(C)C)NC(=O)c1[nH]cnc1C(=O)N[C@@H](C)CN)NC(=O)c1nc[nH]c1C(=O)N[C@@H](C)C(=O)O,23*,3,-2,1,12
Cc1ccc(C)c(OCCn2nnc3ccccc32)c1,-2,4,0,3,13
Cn1c(N)c(S(=O)(=O)N2CCN(c3ccccc3F)CC2)c(=O)n(C)c1=O,3,4,-2,3,-13
COc1ccc2[nH]c3c(c2c1)CCN[C@]31C(=O)N(Cc2cn(Cc3ccccc3)nn2)c2ccccc21,16,7,·,6,-9

# High-throughput results deposited in PubChem BioAssay by The Scripps Research Institute Molecular Screening Center.
